pEC50, pIC50, pKi: −log10 of the molar value.
What was measured:
[1] = target: PI3-kinase p110-alpha/p85-alpha (Homo sapiens, UniProt P42336, H1047R); assay: Inhibition of p110alpha H1047R mutant/p85alpha (unknown origin) using PIP2:3PS lipid kinase as substrate in presence of ATP measured by ADP-Glo lipid kinase assay; format: protein-complex assay
Outline: (§1)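 Lipid kinase assay with PIP2:3PS substrate held at 3.25 µM. Activity normalized to no-compound control for each enzyme and fitted to a variable-slope sigmoidal dose-response curve.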

[2] = AUC(infinity) in BALB/c mouse at 10 mg/kg, po measured for 8 hrs; format: ADME, organism-based; set-up: route oral, time 8 hrs, dose 10 mg/kg; conditions: in vivo
Outline: (§2)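 BALB/c mice dosed I.V. or P.O. at the stated dose; plasma levels followed for 8 h. Parameters from noncompartmental analysis: AUC (h.ng/ml), T1/2 (h), Cl (L/h/Kg), Vd (L/Kg), Cmax (ng/ml), Tmax (h).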

[3] = target: Voltage-gated inwardly rectifying potassium channel KCNH2 (Homo sapiens, UniProt Q12809); assay: Inhibition of human ERG by fluorescence polarization assay
Outline: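 Predictor h-ERG membrane preparations (sonicated) incubated with test compound dilutions and fluorescent tracer (working 4X tracer at 4 nM) at room temperature for ≥1 h. Read-out by fluorescence polarization, ex 530/25, em 590/35.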

[4] = target: Serine/threonine-protein kinase mTOR (Homo sapiens, UniProt P42345); assay: Inhibition of recombinant human GST tagged mTOR (1360 to 2549 residues) expressed in baculovirus expression system measured by LanthaScreen assay
Outline: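 mTOR inhibition measured by LanthaScreen assay; IC50 values average two independent experiments.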

[5] = test system: HCT-116; assay: Growth inhibition of human HCT-116 cells harboring mutated p110alpha measured after 72 hrs by Cell titre Glo-luminiscence cell viability assay; format: functional
Outline: (§3)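 Cells harvested just before confluency and seeded at 4,000 cells/well, then left 24 h before dosing. Serial dilutions from 10 mM DMSO stocks, final DMSO ≤0.5%, each concentration in duplicate.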

[6] = Inhibition of PI3K/mTOR in human MCF7 cells assessed as reduction of AKT phosphorylation at Ser473 residue measured after 3 hrs by western blot assay; format: cell-based; conditions: MCF7, 3 h
Outline: (§4)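 MCF7 cells treated for 3 h across a dose range, washed and lysed with phosphatase and protease inhibitors. Lysates run on 10% SDS-PAGE and blotted, antibodies incubated overnight at 4 °C.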

[7] = species: Homo sapiens; assay: Selectivity ratio of Ki for human p110delta/p85alpha to Ki for human p110alpha/p85alpha using PIP2 as substrate in presence of ATP
Outline: (§5)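 Ki from a PI3-kinase HTRF assay run per manufacturer. Enzyme levels: p110α/p85α and p110δ/p85α 100 pM, p110β/p85α 500 pM, p110γ 4 nM. ATP at 50× KM: 200 μM (α, δ), 250 μM (β), 100 μM (γ). PIP2 10 μM. Activity normalized to no-compound control. Ratio is the isoform Ki over the α Ki.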

[8] = target: PI3-kinase p110-alpha/p85-alpha (Homo sapiens, UniProt P42336, E542K); assay: Inhibition of p110alpha E542K mutant/p85alpha (unknown origin) using PIP2:3PS lipid kinase as substrate in presence of ATP measured by ADP-Glo lipid kinase assay; format: protein-complex assay; outline: as §1
[9] = test system: SK-OV-3; assay: Growth inhibition of human SK-OV-3 cells harboring mutated p110alpha measured after 72 hrs by Cell titre Glo-luminiscence cell viability assay; format: functional; outline: as §3
[10] = Inhibition of PI3K/mTOR in human MCF7 cells assessed as reduction of P70S6K phosphorylation at Thr389 residue measured after 3 hrs by western blot assay; format: cell-based; conditions: MCF7, 3 h; outline: as §4
[11] = target: T1, Cytochrome P450 1A2 (Homo sapiens, UniProt P05177); assay: Inhibition of CYP1A2 (unknown origin) using Luciferin-ME as substrate at 10 uM preincubated with enzyme and substrate for 5 mins followed by addition of NADPH regeneration system and measured after 60 mins by luminescence method; format: ADME
T1 sequence (P05177 whole entry): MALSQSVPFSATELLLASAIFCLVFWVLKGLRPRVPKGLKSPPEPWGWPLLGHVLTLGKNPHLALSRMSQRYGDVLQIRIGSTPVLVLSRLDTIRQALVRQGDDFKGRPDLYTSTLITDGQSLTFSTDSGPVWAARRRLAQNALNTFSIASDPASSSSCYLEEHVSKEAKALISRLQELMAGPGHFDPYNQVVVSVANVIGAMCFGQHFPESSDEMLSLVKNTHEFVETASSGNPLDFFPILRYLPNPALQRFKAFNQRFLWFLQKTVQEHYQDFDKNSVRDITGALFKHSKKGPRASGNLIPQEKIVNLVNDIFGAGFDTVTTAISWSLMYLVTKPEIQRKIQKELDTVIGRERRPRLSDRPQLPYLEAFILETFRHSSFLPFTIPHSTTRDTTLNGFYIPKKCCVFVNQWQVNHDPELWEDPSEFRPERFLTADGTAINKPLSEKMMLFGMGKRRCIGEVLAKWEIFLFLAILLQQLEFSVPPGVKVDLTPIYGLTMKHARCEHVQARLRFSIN
Outline: (§6)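 P450-Glo luminescence assays with these substrates: Luciferin-ME (CYP1A2), Luciferin-PPXE (CYP3A4), Luciferin-H (CYP2C9), LuciferinH-EG (CYP2C19), Luciferin-ME-EG (CYP2D6). Compounds run in 1/3 serial dilutions from 10 µM in 0.5% DMSO with enzyme and substrate. After 5 min preincubation, NADPH regeneration reagent added; 60 min at 37 °C, then detection reagent for 30 min. Background subtracted.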

[12] = species: Homo sapiens; assay: Selectivity ratio of IC50 for recombinant human GST tagged mTOR (1360 to 2549 residues) expressed in baculovirus expression system to IC50 for human full length p110alpha (1 to 1068 residues) expressed in baculovirus-infected Sf21 cells
Outline: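 mTOR activity measured by LanthaScreen assay. PI3K-α activity measured by ADP Hunter Plus (ADP accumulation, fluorescence ex 544/em 580 nm), normalized to no-compound control and fitted to a sigmoid dose-response curve. IC50s are the average of two independent experiments. Ratio is mTOR IC50 over PI3K-α IC50.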

[13] = target: Cytochrome P450 3A4 (Homo sapiens, UniProt P08684); assay: Inhibition of CYP3A4 (unknown origin) using Luciferin-PPXE as substrate at 10 uM preincubated with enzyme and substrate for 5 mins followed by addition of NADPH regeneration system and measured after 60 mins by luminescence method; format: ADME; outline: as §6
[14] = Inhibition of PI3K/mTOR in human U2OS cells assessed as inhibition of AKT1 phosphorylation at Ser473 residue by C-ELISA; format: cell-based
Outline: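 U2OS osteosarcoma cells grown in 0.1% FBS and serum-stimulated. Endogenous phospho-AKT1 Ser473 quantified by cell-based ELISA with chemiluminescent substrate. Signal plotted against inhibitor concentration and fitted to a sigmoid dose-response curve.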

[15] = Clearance in BALB/c mouse at 5 mg/kg, iv measured for 8 hrs; format: ADME, organism-based; conditions: in vivo; outline: as §2
[16] = species: Homo sapiens; assay: Selectivity ratio of Ki for human p110beta/p85alpha to Ki for human p110alpha/p85alpha using PIP2 as substrate in presence of ATP; outline: as §5
[17] = Half life in BALB/c mouse at 5 mg/kg, iv measured for 8 hrs; format: ADME, organism-based; conditions: in vivo; outline: as §2

Sequence of PI3-kinase p110-alpha/p85-alpha (Homo sapiens, UniProt P42336, E542K) (P42336 whole entry E542K, looked up): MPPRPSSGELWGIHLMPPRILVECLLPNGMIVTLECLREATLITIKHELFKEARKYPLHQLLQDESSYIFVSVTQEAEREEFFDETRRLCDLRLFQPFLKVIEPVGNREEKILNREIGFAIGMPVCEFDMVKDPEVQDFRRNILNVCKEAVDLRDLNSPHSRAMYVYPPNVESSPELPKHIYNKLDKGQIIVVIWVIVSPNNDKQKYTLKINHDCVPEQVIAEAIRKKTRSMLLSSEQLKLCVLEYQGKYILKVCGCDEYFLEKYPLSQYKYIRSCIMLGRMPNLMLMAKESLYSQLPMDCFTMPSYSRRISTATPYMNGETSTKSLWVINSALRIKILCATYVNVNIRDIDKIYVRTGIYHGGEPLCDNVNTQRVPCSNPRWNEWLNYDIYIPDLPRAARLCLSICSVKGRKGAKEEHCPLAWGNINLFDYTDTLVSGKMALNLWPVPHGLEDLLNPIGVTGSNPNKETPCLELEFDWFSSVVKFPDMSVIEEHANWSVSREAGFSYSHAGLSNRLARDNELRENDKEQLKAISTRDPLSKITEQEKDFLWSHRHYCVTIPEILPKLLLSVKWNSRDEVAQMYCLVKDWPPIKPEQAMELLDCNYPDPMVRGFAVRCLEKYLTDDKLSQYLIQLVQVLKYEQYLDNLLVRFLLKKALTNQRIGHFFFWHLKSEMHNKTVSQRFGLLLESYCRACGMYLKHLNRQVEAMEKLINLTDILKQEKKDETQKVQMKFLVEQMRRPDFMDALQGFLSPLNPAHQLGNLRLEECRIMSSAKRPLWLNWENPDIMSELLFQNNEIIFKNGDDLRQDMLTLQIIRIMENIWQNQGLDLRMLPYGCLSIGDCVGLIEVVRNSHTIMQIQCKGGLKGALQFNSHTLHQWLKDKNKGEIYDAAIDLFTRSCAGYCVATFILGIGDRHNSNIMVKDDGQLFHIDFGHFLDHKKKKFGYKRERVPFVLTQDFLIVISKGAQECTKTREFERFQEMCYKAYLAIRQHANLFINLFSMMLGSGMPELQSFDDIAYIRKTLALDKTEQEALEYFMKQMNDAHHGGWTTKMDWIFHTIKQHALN
Sequence of Cytochrome P450 3A4 (P08684 whole entry): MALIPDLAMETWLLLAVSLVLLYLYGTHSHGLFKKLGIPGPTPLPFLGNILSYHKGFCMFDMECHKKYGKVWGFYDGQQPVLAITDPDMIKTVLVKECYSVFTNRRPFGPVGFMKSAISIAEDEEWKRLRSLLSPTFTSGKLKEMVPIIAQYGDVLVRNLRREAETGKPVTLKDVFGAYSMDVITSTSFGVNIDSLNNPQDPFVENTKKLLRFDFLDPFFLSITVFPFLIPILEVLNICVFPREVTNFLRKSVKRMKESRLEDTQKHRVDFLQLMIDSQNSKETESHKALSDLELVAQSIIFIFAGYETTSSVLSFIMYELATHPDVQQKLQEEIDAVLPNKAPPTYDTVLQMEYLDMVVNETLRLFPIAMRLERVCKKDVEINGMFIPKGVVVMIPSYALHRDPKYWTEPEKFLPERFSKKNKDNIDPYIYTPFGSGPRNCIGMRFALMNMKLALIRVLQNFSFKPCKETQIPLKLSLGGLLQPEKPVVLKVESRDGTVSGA
Sequence of PI3-kinase p110-alpha/p85-alpha (Homo sapiens, UniProt P42336, H1047R) (P42336 whole entry H1047R, looked up): as the sequence (P42336 whole entry E542K, looked up) above, with K542E, H1047R counted along it
Sequence of Voltage-gated inwardly rectifying potassium channel KCNH2 (Q12809 whole entry): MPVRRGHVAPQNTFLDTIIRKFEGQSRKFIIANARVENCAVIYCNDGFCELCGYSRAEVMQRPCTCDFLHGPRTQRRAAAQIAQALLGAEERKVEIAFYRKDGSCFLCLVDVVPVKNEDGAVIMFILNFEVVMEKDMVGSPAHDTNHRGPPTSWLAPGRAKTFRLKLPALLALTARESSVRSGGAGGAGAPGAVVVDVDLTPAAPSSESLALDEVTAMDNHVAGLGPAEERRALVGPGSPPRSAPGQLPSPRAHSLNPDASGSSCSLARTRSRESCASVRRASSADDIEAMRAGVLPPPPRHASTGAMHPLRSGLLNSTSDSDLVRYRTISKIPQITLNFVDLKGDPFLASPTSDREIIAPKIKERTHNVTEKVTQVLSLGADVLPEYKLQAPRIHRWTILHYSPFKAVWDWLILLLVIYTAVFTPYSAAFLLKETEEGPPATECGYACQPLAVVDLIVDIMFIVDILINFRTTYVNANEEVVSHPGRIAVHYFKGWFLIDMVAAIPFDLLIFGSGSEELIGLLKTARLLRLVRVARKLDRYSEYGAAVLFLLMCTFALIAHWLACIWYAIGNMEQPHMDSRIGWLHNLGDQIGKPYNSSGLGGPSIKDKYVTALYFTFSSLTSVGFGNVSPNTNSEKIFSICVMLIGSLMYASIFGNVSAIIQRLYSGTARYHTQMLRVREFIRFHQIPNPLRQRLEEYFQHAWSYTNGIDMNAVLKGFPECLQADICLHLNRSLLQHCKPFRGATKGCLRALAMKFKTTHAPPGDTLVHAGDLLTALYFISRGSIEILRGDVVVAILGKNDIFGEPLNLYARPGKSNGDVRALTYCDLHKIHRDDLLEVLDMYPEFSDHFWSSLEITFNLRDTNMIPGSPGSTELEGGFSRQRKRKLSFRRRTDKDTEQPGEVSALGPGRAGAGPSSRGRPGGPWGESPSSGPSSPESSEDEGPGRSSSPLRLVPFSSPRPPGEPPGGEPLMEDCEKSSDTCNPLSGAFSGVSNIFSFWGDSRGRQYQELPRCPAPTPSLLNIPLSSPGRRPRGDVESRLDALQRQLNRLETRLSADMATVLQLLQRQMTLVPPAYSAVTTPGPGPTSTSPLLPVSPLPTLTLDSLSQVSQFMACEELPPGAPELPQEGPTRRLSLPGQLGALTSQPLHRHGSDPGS

pKi [1]: 10.00
AUC(0-inf) [2]: 4480 ng·h/mL
pIC50 [4]: 8.48
GI50 [5]: 22.8 nM
pEC50 [6]: 9.34
Selectivity ratio [7]: 0.4
pKi [8]: 9.57
GI50 [9]: 18.9 nM
pEC50 [10]: 9.04
pIC50 [11]: < 4.52
pIC50 [13]: < 4.52
pEC50 [14]: 9.77
clearance [15]: 31.5 mL/min/kg
Selectivity ratio [16]: 6
half-life [17]: 2.59 h
SMILES: COc1ncc2cc1NS(=O)(=O)c1cccc(c1)C(=O)NCc1cncc(c1)-c1cnc3ccc-2cn13
pIC50 [3]: < 4.52
Ratio IC50 [12]: 4.1

Reference: ChEMBL document CHEMBL4819017 (Eur J Med Chem, 2021)
